The values below come from ChEMBL document CHEMBL5674883, “The Heterochromatin Landscape in Migrating Cells and the Importance of H3K27me3 for Associated Transcriptome Alterations” (Cells, 2018).

Common to all, as to format: cell-based
Assay [1] concerns the target Histone-lysine N-methyltransferase EZH2 (Mus musculus) (UniProt Q61188). The experiment in a line: Inhibition of EZH2 in mouse B16-F1 migrating cells assessed as fold change in H3K27me3-independent regulated Tmem179-mRNA expression at 3 uM measured by […] analysis relative to control cells. An outline of the steps:
(§1)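 Confluent B16-F1 cells on fibronectin-coated plates were scratched at multiple sites, washed once with DMEM and left to migrate 3 h in growth medium (37 °C, 7% CO2); unscratched cells served as control. GSK343 (3 µM) was added 3 h before lysis. Poly A mRNA was sequenced (RNA-seq), with 5 replicates for untreated and 3 for treated cells. Differential expression was called by linear model with batch correction, at FDR <0.05 and fold change ≥1.3.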

Assay [2] has the same target. The assay is described as follows: Inhibition of EZH2 in mouse B16-F1 migrating cells assessed as fold change in H3K27me3-buffered regulated Tead4-mRNA expression at 3 uM measured by […] analysis relative to control cells. The procedure, abridged:
as §1

For assay [3] the target is unchanged. The assay is described as follows: Inhibition of EZH2 in mouse B16-F1 migrating cells assessed as fold change in H3K27me3-buffered regulated Zc3h7a-mRNA expression at 3 uM measured by […] analysis relative to control cells. An outline of the steps: as §1
The target in assay [4] is T1, RNA polymerase II (Mus musculus) (UniProt P08775+Q8CFI7+P97760+A0A3Q4L2S8+Q80UW8+P61219+P62488+Q923G2+P60898+O08740+Q63871+P62876). The experiment in a line: Inhibition of RNA polymerase II in mouse B16-F1 migrating cells assessed as fold change in Nelfe-RNA stability at 0.1 mM measured by ChIP-seq analysis relative to control cells.
Assay [5] deals with T1, RNA polymerase II (Mus musculus). The assay is described as follows: Inhibition of RNA polymerase II in mouse B16-F1 migrating cells assessed as fold change in Larp4-RNA stability at 0.1 mM measured by ChIP-seq analysis relative to control cells.

Sequence of Histone-lysine N-methyltransferase EZH2 (Mus musculus) (Q61188 whole entry): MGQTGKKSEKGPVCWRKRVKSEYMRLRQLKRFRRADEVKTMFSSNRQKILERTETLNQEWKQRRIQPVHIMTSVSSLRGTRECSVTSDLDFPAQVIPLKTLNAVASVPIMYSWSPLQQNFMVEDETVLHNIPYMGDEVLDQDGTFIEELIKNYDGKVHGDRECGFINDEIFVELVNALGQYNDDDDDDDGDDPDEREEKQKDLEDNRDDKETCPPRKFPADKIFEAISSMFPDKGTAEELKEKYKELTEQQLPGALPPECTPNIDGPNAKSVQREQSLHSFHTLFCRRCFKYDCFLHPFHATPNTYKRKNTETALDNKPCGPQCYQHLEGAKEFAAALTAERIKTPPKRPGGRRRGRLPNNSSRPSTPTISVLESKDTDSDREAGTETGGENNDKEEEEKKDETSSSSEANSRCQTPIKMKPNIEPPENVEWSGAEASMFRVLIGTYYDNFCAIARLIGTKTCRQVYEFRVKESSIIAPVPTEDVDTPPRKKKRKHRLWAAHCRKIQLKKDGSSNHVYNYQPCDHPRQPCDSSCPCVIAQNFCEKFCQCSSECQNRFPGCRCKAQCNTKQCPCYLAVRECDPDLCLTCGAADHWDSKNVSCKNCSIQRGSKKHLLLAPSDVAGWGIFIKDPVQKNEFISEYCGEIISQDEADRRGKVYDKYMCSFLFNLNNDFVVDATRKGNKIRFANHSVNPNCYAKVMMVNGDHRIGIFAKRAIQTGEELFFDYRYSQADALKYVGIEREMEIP

`CCCc1cc(C)[nH]c(=O)c1CNC(=O)c1cc(-c2ccnc(N3CCN(C)CC3)c2)cc2c1cnn2C(C)C`: the log2FC in assay [1] was 1.1; in assay [2], 0.38; in assay [3] it was -0.42.
For the compound `OC[C@H]1O[C@@H](n2cnc3cc(Cl)c(Cl)cc32)[C@H](O)[C@@H]1O`, the log2FC was 0.39 in assay [4] and -0.9 in assay [5].
